The list is not random: actives were taken first. Their share in the collection is about 2.5%.
NPY-Y1 PAM-ag: potentiators or agonists of human neuropeptide Y receptor Y1; NPY-Y1 expressing cells, potentiator/agonist activation; activation, % at 3.6 µM; 0.37% of 220,000 active; AID 1304; in the data active means activation above about 33%, passing the limit was not always enough;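 further: cells stimulated with NPY at EC10 then isoproterenol at EC100; 0% = low agonist plus stimulus and 100% = saturating agonist plus stimulus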
Target sequence (P25929 whole entry, looked up): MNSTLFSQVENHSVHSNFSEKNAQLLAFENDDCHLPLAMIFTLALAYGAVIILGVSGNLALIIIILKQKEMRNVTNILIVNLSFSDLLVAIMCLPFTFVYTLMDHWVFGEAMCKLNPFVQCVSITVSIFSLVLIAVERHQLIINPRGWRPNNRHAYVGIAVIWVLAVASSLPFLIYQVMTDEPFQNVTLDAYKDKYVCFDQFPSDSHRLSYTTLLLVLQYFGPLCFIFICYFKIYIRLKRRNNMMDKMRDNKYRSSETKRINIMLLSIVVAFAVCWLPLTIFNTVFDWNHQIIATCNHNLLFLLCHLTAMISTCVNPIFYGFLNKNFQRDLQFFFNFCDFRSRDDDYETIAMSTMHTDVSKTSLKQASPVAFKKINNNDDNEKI
NPY-Y1 antag: NPY-Y1 (human) receptor antagonism; P25929; HEK293-CNG Y1 cells, membrane potential fluorescence; NPY at EC95, then isoproterenol; inhibition, % at 3.6 µM; 1% of 200,000 active;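 active means inhibition above the campaign mean inhibition of all tested compounds plus 3 SD, cut at about 20% in these data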;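 further: 0% = DMSO wells given NPY plus isoproterenol and 100% = isoproterenol alone without NPY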
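Material: HEK293 Y1/CNG channel cell line | Also added: NPY (25 nM), isoproterenol (1 µM), Ro 20-1724 (25 µM) | Compound: One concentration, 3.6 µM, in 0.4% DMSO | Schedule: 3 h dye uptake, 1 h room-temperature compound, 45 min post-isoproterenol | Signal: Membrane-potential fluorescent dye readout | Read-out: % inhibition of NPY effect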
Insulin prom inh: TRM-6 insulin promoter activity inhibition; TRM-6 cells, insulin promoter-eGFP reporter, imaging; reporter expression induced with tamoxifen; inhibition, % at 2 µM; 0.9% of 130,000 active;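 active means inhibition above the mean plus 3 SD, with well images judged a real hit on visual review, cut at about 60% in these data, passing the limit was not always enough; inconclusive means inhibition over the cutoff but images rejected on review; inactive means inhibition not above the cutoff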
NPY2 pot ag: potentiates or activates human NPY-Y2 receptor | P49146 | cells expressing NPY-Y2, potentiator/agonist read-out | activation, % at 3.6 µM | 0.45% of 220,000 active | AID 1359; in the data active means activation above about 27%;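 further: cells stimulated with NPY near EC25 plus isoproterenol at EC100; 0% = vehicle plus submaximal agonist and 100% = vehicle plus saturating agonist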
NPY-Y2 antag: NPY-Y2 (human) receptor antagonism. inhibition, % at 2.7 µM. NPY-Y2 expressing cells, antagonist mode. 0.99% of 140,000 active; in the data active means inhibition above about 17%;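 further: 0% = vehicle with agonist challenge and 100% = reference antagonist with challenge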
Ins promoter up: MIN6 insulin promoter up-regulation; MIN6 insulin promoter-GFP reporter, high-content imaging; hits give high values; z-score at 5 µM; 0.3% of 190,000 active; AID 1625;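 active means z-score above 3 at 5 µM with at least 500 cells counted in the well; inconclusive means wells under 500 cells, flagged as cytotoxic or low count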
The depositor's hits bear a star; ? = inconclusive; · = no result shown.

SMILES	NPY-Y1 PAM-ag	NPY-Y1 antag	Insulin prom inh	NPY2 pot ag	NPY-Y2 antag	Ins promoter up
Cc1ccc(-n2c(O)c(/C=N/NC(=O)C3COc4ccccc4O3)c3ccccc3c2=O)cc1 (configuration not stated)	-10	-2	35	4	3	3.1*
Nc1cccc2c1C(=O)N(C(=O)c1cccc(S(=O)(=O)N3CCCC3)c1)C2=O	-25	7	39	-16	2	3.1*
Cn1cnnc1SCC(=O)Nc1ccccc1Oc1ccccc1	0	3	·	-4	·	-0.33
O=c1cc(NCCCO)c2ccccc2o1	110*	10	-11	72*	1	-0.3
Cc1cc(C)nc(NS(=O)(=O)c2ccc(CC(C)C)cc2)c1	-2	·	·	-15	·	1.2
CCOC(=O)c1cc(-c2ccccc2)nc2c1c(C)nn2-c1ccccn1	-68	49*	40	-24	60*	-0.6
CCOc1cccc2sc(N(CCCN(C)C)C(=O)c3ccc(S(=O)(=O)N(C)c4ccccc4)cc3)nc12	-34	21*	7	-18	·	-0.71
COC(=O)COc1ccc(NS(=O)(=O)c2cccc([N+](=O)[O-])c2)cc1	35*	-2	·	48*	·	-1
Cc1nnc(SCC(=O)c2ccc(Br)cc2)s1	13	4	79*	-4	·	0.34
CCCn1c(=N)c(C(=O)NCc2ccc3c(c2)OCO3)cc2c(=O)n3cccc(C)c3nc21	7	5	3	-17	2	-0.62
COc1ccc(CCc2nc(C)ccc2O)cc1	-13	11	89*	-5	2	0.2
CCOc1ccccc1N(CC(=O)Nc1ccc2c(c1)OCCO2)S(C)(=O)=O	-14	3	82*	-14	-1	-1.3
O=C(NCc1ccc(F)cc1)c1ccc(Br)o1	4	-1	·	-1	·	-0.68
O=C(O)c1ccc(CNC(=O)c2ccc(C(F)(F)F)cc2)cc1	-13	5	73*	13	·	-1.2
Cc1ccc(-n2c(-c3ccc(Br)cc3)c[n+]3c2CCc2ccc4cccnc4c2-3)cc1	-74	54*	-16	-29	70*	?
COCn1ccnc1C(O)(c1ccc(OC)cc1)c1ccc(OC)cc1	-4	-2	-19	-3	2	-0.21
O=C(NC12CC3CC(CC(C3)C1)C2)C12CC3CC(C1)CC(n1cnc(Cl)n1)(C3)C2	-10	-2	·	-7	0	-0.24
COc1cc(/C=N/NC(=O)c2ccncc2)ccc1OC(=O)c1ccc([N+](=O)[O-])cc1	-9	-1	100*	-12	2	1.1
Cc1c(Nc2nc(-c3ccccc3)cs2)c(=O)n(-c2ccccc2)n1C	59*	-1	·	78*	1	0.18
CC12CCC(C(=O)N(CSC(=S)N/N=C\c3ccccc3Cl)C1=O)C2(C)C (configuration not stated)	-11	4	-10	11	2	·
CCCn1c(=N)n(CC(O)COc2ccc(C)cc2)c2ccccc21 (configuration not stated)	-46	·	·	-53	·	-0.2
Cc1cc(C[n+]2ncsc2N)c2ncccc2c1	-23	·	·	-36	·	-0.14
CCOc1ncccc1C(=O)OCC(=O)c1ccccc1Br	5	9	-33	12	·	-0.33
C=CCc1ccccc1OCC(O)CNC(=O)c1ccccc1C(=O)O (configuration not stated)	87*	·	·	92*	·	-0.1
COc1ccc(-c2nc3ncccn3c2Nc2ccc3c(c2)OCCO3)cc1	-15	6	69*	-12	-1	0.51
SMILES	NPY-Y1 PAM-ag	NPY-Y1 antag	Insulin prom inh	NPY2 pot ag	NPY-Y2 antag	Ins promoter up
Cc1ccc(CNC(=O)C(=O)NCC2OCCN2C(=O)c2ccc(Cl)cc2)cc1 (configuration not stated)	6	-1	-37	13	1	-0.14
CCOC(=O)c1ccc(N2C(=O)C3C(C2=O)C(C(=O)c2ccc(Cl)cc2)N2CCCC32)cc1 (configuration not stated)	-19	0	38	-15	4	0.07
O=C(Cn1c2ccccc2c(=O)c2cc([N+](=O)[O-])ccc21)Nc1ccccc1Cl	-18	12	-35	-3	8	-0.59
COc1cc2c(cc1OC)-c1cc(Nc3ccccc3)nc(=O)n1CC2	-22	·	·	-53	·	-2
O=C(COc1ccc2ccccc2c1)NCCNC(=O)COc1ccc2ccccc2c1	-2	6	-14	2	4	0.59
C(=N\Nc1nncn1/N=C/c1ccco1)/c1ccco1	-18	·	·	1	·	0.02
CC1CCN(c2nc(-c3ccncc3)nc3ccccc23)CC1	-58	31*	·	-41	30*	-2.5
O=C(CNS(=O)(=O)c1cccc(Cl)c1)Nc1ccc(-c2nc3ccccc3s2)cc1	29	-7	-25	-1	-2	-0.24
CCNc1nc(NC(C)(C)C)nc(N2CCCCC2)n1	50*	-3	35	30*	·	-1.1
CCn1cc(C(=O)N2CCN(c3ccccn3)CC2)c(=O)c2cc(S(=O)(=O)N(C)C3CCCCC3)ccc21	3	-8	-7	5	·	-0.24
CC(C)C(=O)c1cc2c(cc1NC(=O)c1cccs1)OCCO2	-32	5	71*	-6	3	·
CCOC(=O)c1sc(NC(=O)CSc2nnc(C)s2)c(C(=O)OCC)c1C	1	3	-73	-1	2	·
Cc1ccc2nc(-c3cccc(N)c3)[nH]c2c1	-40	6	80*	-22	2	·
COc1ccc(N2C(=O)[C@@H]3C(c4cccnc4)=NO[C@@H]3C2=O)cc1	1	·	·	2	·	-0.01
O=C(Cc1nc(-c2ccc([N+](=O)[O-])cc2)cs1)Nc1ccccc1	-16	6	-193	-10	-1	8.6*
CN1CCN(c2ccc(C(=O)c3ccccc3)cc2[N+](=O)[O-])CC1	4	1	67*	2	5	0.07
O=C(NCc1ccc(Cl)cc1)C(=O)NCC1OCCN1C(=O)c1ccc(Cl)cc1 (configuration not stated)	12	3	69*	-6	·	·
CC1(C)Cc2nc(-c3ccccc3)nc(SCC(O)CO)c2CO1 (configuration not stated)	-7	·	·	10	·	0.16
COc1ccc(CC(=O)NNC(=O)CSc2ccc(C)cc2)cc1	15	0	·	7	·	0.26
O=C(CSc1n[nH]c(-c2ccccc2)n1)c1ccc(O)c(O)c1	-7	4	·	13	0	-0.02
CCn1c(=S)sc2c(=O)n(-c3ccccc3)c(SC)nc21	-39	10	43	-18	7	1
CCc1nc(Nc2ccc3c(c2)OCO3)c2oc3ccccc3c2n1	-21	2	79*	10	2	0.14
CC(=O)C(=Nc1ccccc1Cl)NNc1ccc(Cl)cc1	31	-15	75*	26	-8	-1.3
O=C(CN1C(=O)C2CC=CCC2C1=O)Nc1ccc(S(=O)(=O)N2CCOCC2)cc1 (configuration not stated)	6	1	73*	13	·	0.01
Cc1ccc(O)c(CC(C)C)n1	-20	-12	84*	-3	1	0.91
COC(=O)C1=CN(C2CC2)C=C(C(=O)OC)C1c1ccc(C(F)(F)F)cc1	-5	21*	32	-1	·	-0.2

Compound activity as filed in PubChem.
